Assay outcomes from PubChem.
APP 5'UTR act: APP 5'UTR luciferase reporter activation; SH-SY5Y APP 5'UTR luciferase reporter, luminescence; zero percent = DMSO vehicle wells; activation, % at 2 µM; AID 1276; 1% of 190,000 active;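 active = activation above a set limit, based on mean plus 3 SD of controls, cut at about 140% in these data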
NF-kB neuron act: compounds increasing NF-kB expression in human neuronal cells; NF-kB reporter expression; hits give high values; fold change at 12.5 µM; 1.6% of 190,000 active; AID 1239; in the data active = fold change above about 3.3
STAT3 inh-1: inhibitors of IL-6 induced STAT3 signaling; U3A cells, IL-6 STAT3-luciferase reporter, luminescence; host cell line lacks STAT1; 0.89% of 190,000 active; inhibition, % at 5.5 µM;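 active = inhibition above the mean inhibition across all screened compounds plus 3 SD, cut at about 44% in these data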;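 note: 0% = DMSO only wells and 100% = 100 µM nifuroxazide control wells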
STAT1 activator: activators of IFN-gamma induced STAT1 signaling; NIH 3T3 STAT1-luciferase reporter, luminescence; 100% = IFN-gamma alone, no compound; activation (% of control), % at 5.5 µM; 2.6% of 200,000 active; AID 932;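 active = activation above the screen-wide mean activation plus 3 SD, cut at about 130% in these data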;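 note: raw ratio to IFN-gamma control signal so 100% means no change and 0% no light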
STAT1 inh: STAT1 signaling inhibition | NIH 3T3 STAT1-luciferase reporter, IFN-gamma, luminescence | inhibition, % at 5.5 µM | 0.35% of 200,000 active | AID 920;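 active = inhibition above a set limit, the mean inhibition across all tested compounds plus 3 SD, cut at about 34% in these data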;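 note: 0% = IFN-gamma with DMSO and 100% = IFN-gamma with 300 µM nifuroxazide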
STAT3 act: increases IL-6 driven STAT3 reporter signal; U3A cells, IL-6 STAT3-luciferase reporter, luminescence; 100% = signal with IL-6 EC80 alone; activation (% of control), % at 5.6 µM; 0.91% of 190,000 active;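 active = activation above the screen-wide mean of compound activation plus 3 SD, cut at about 130% in these data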;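 note: 0% = background luminescence of wells with medium and substrate only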
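Material: STAT3-luciferase reporter U3A cells; Probe or stimulus: IL-6 (33 ng/mL); Incubation: compound pre-incubation 1 h before IL-6, then 6 h stimulation at 37 °C; Technique: luminescence from STAT3-driven luciferase reporter; Evaluation: % activation versus median of IL-6-stimulated wells; Controls: IL-6-only high control.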
STAT3 inh-2: STAT3 inhibition, confirmation assay; U3A cells, IL-6 STAT3 luciferase reporter, luminescence; cell line lacks STAT1; AID 1265; inhibition, % at 5.7 µM; shares compounds with STAT3 inh-1; 45% of 1,200 active;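 active = inhibition above the hit cutoff computed for the primary STAT3 screen, cut at about 44% in these data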;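 note: 0% = IL-6 plus DMSO and 100% = IL-6 plus nifuroxazide control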
NFkB inh STAT3ct: counter-screen for STAT3 inhibitors: NF-kappaB inhibition; inhibition, % at 5.7 µM; HEK293T NF-kB luciferase reporter, TNF-alpha induced; 36% of 1,200 active; shares compounds with STAT3 inh-1;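 active = inhibition above the mean of solvent-only control wells plus 3 SD, cutoff set per campaign, cut at about 13% in these data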;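 note: 0% = TNF-alpha with DMSO and 100% = TNF-alpha with MG high control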
STAT1 inh 2: counter-screen for STAT3 inhibitors: STAT1 inhibition | shares compounds with STAT3 inh-1 | NIH 3T3 STAT1-luciferase reporter, IFN-gamma induced, luminescence | inhibition, % at 5.7 µM | 27% of 1,200 active | AID 1317;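 active = inhibition above the mean plus 3 SD of solvent-only control wells, limit set per screening run, cut at about 16% in these data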;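 note: 0% = DMSO with IFN-gamma and 100% = nifuroxazide control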
Active calls of the source: *. Compounds with a hit are over-represented: about 4.9% of the library has one in this group of screens.

`CCCCN(C(=O)NC(=O)Nc1ccc(C)cn1)S(C)(=O)=O` gave APP 5'UTR act 5, NF-kB neuron act 1.3, STAT3 inh-1 4, STAT1 activator 101, STAT1 inh -2 and STAT3 act 93.
For CCOc1ccc(-c2nc[nH]c2[N+](=O)[O-])cc1 the results were APP 5'UTR act 1, NF-kB neuron act 1.1, STAT3 inh-1 2, STAT1 activator 104, STAT1 inh -2 and STAT3 act 102.
For Cc1ccc(-c2cc(C(=O)NCCCN3CCOCC3)no2)cc1 the results were APP 5'UTR act -12, NF-kB neuron act 0.74, STAT3 inh-1 56*, STAT1 activator 89, STAT1 inh 12, STAT3 act 57, STAT3 inh-2 8, NFkB inh STAT3ct -15 and STAT1 inh 2 -14.
O=C(NCCN1CCOCC1)c1cc(-c2ccc(Cl)cc2)on1 was read as APP 5'UTR act -13, NF-kB neuron act 1.7, STAT3 inh-1 8, STAT1 activator 96, STAT1 inh 4 and STAT3 act 97.
Screening CC(C)(C)Nc1c(-c2ccc(O)cc2)nc2ccc(Cl)cn12 returned APP 5'UTR act 34, NF-kB neuron act 1.4, STAT3 inh-1 26, STAT1 activator 97, STAT1 inh 2 and STAT3 act 81.
Screening CCC(=O)Nc1cc2nn(-c3ccc(C)cc3)nc2cc1C returned APP 5'UTR act 116, NF-kB neuron act 0.7, STAT3 inh-1 82*, STAT1 activator 105, STAT1 inh -6, STAT3 act 36, STAT3 inh-2 51*, NFkB inh STAT3ct 14* and STAT1 inh 2 -107.
CCC(=O)Nc1cc2nn(-c3ccc(OC)cc3)nc2cc1C was read as APP 5'UTR act 162*, NF-kB neuron act 2.2, STAT3 inh-1 44*, STAT1 activator 133*, STAT1 inh -35, STAT3 act 67, STAT3 inh-2 40, NFkB inh STAT3ct -2 and STAT1 inh 2 -51.
Screening CCCCC(=O)Nc1cc2nn(-c3ccc(OC)cc3)nc2cc1C returned APP 5'UTR act 15, NF-kB neuron act 1.3, STAT3 inh-1 4, STAT1 activator 111, STAT1 inh -12 and STAT3 act 102.
`Cc1nnc(SCC(=O)NCc2ccccc2Cl)[nH]c1=O` gave APP 5'UTR act -6, NF-kB neuron act 1.3, STAT3 inh-1 1, STAT1 activator 99, STAT1 inh -2 and STAT3 act 105.
Screening Cc1c(Br)c([N+](=O)[O-])nn1CC(=O)Nc1ccc(Cc2ccncc2)cc1 returned APP 5'UTR act 3, NF-kB neuron act 1.1, STAT3 inh-1 10, STAT1 activator 107, STAT1 inh -8 and STAT3 act 95.
Cc1ccc(SCc2cn3c(C)csc3n2)cc1 was read as APP 5'UTR act 199*, NF-kB neuron act 5.7*, STAT3 inh-1 54*, STAT1 activator 126, STAT1 inh -28, STAT3 act 55, STAT3 inh-2 22, NFkB inh STAT3ct -21 and STAT1 inh 2 -70.
Cn1cc([N+](=O)[O-])c(C(=O)N/N=C/c2ccc3c(c2)OCO3)n1 was read as APP 5'UTR act 9, NF-kB neuron act 1.1, STAT3 inh-1 -1, STAT1 activator 110, STAT1 inh -12 and STAT3 act 105.
Screening COCCCNCC(O)COc1ccccc1F (centres undefined) returned APP 5'UTR act 18, NF-kB neuron act 1.1, STAT3 inh-1 3, STAT1 activator 100, STAT1 inh -2 and STAT3 act 106.
`O=C(NC1=NC2CCCCC2N1)c1ccccc1` (centres undefined) gave APP 5'UTR act 39, NF-kB neuron act 2.6, STAT3 inh-1 49*, STAT1 activator 114, STAT1 inh -16, STAT3 act 61, STAT3 inh-2 22, NFkB inh STAT3ct -18 and STAT1 inh 2 -59.
